One may read the IC50 as the concentration needed to halve the response being measured. Low readings indicate higher potency, high ones lower potency.

This test deals with Glutamate carboxypeptidase 2 (Rattus norvegicus, UniProt P70627). Briefly: Inhibitory concentration against rat brain NAALADase (Folate hydrolase). Summed up: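 IC50 values were determined by a method described elsewhere, from two to four independent determinations each. The values refer to racemic material.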
Chain of Glutamate carboxypeptidase 2 (P70627 whole entry): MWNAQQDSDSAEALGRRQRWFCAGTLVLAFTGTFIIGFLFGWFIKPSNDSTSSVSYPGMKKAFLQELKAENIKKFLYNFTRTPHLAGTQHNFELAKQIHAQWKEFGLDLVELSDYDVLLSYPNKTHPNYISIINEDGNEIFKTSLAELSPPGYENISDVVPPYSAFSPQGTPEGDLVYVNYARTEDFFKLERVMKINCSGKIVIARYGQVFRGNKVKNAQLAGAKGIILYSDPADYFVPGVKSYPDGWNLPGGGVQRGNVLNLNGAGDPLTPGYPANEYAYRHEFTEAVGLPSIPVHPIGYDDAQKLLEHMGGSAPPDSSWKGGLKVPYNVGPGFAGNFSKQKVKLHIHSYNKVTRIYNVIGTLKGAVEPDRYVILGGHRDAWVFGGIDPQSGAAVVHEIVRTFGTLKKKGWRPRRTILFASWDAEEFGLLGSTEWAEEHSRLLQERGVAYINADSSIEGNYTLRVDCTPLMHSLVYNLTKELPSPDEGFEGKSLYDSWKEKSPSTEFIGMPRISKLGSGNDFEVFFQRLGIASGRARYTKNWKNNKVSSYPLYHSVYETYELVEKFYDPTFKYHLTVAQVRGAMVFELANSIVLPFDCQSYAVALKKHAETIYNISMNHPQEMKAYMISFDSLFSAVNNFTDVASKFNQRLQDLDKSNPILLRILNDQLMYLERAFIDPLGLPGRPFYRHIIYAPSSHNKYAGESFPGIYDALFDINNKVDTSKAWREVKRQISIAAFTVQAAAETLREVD
`O=C(O)CCC(CP(=O)(O)C(O)c1cccc(F)c1)C(=O)O` (stereo not given): 0.016 µM corresponded to half-maximal inhibition (IC50).

On to `O=C(O)CC(CP(=O)(O)O)C(=O)O` (stereo not given), for which 2.2 µM corresponded to half-maximal inhibition (IC50).

Regarding `O=C(O)CCC(CP(=O)(O)Cc1cc(C(F)(F)F)cc(C(F)(F)F)c1)C(=O)O` (stereo not given), the IC50 stood at 0.055 µM. Against the preceding molecule, the IC50 is about 40-fold lower.

`CC(CP(=O)(O)CC(CCC(=O)O)C(=O)O)C(=O)OCc1ccccc1` (stereo not given): half-maximal inhibition (IC50) was put at 0.095 µM.

`O=C(O)C(Cc1ccccc1)CP(=O)(O)O` (stereo not given): the IC50 was found to be 0.548 µM.

Regarding `O=C(O)CCC(CP(=O)(O)c1ccccc1)C(=O)O` (stereo not given), the IC50 is 2.93 µM.

In turn, `COc1ccc(NCP(=O)(O)CC(CCC(=O)O)C(=O)O)cc1` (stereo not given) showed an IC50 of 0.003 µM.

In turn, `O=C(O)CCC(CP(=O)(O)C(O)c1ccncc1)C(=O)O` (stereo not given) gave an IC50 of 0.01 µM.

Molecule `Nc1cccc(CP(=O)(O)CC(CCC(=O)O)C(=O)O)c1` (stereo not given) yielded an IC50 of 0.143 µM. Against the preceding molecule, the IC50 is about 14-fold higher.

Molecule `O=C(O)C(CCc1ccccc1)CP(=O)(O)O` (stereo not given) yielded an IC50 of 0.199 µM.

For `O=C(O)CCC(CP(=O)(O)CC(CCC(=O)O)C(=O)O)C(=O)O` (stereo not given), the half-inhibitory concentration (IC50) was found to be 0.0005 µM.

`O=C(O)CCC(CP(=O)(O)CCc1ccccc1)C(=O)O` (stereo not given): the half-inhibitory concentration (IC50) stood at 0.149 µM.

The molecule `O=C(O)C(Cc1cccc(O)c1)CP(=O)(O)O` (stereo not given) came in with a half-maximal inhibitory concentration (IC50) of 0.508 µM.

Turning to `O=C(O)CCCC(CP(=O)(O)O)C(=O)O` (stereo not given), the midpoint of inhibition, the IC50, lay at 0.185 µM.

`N#CCCC(CP(=O)(O)O)C(=O)O` (stereo not given) displayed an IC50 of 0.335 µM.

In turn, `O=C(O)CCC(CP(=O)(O)Cc1ccccc1F)C(=O)O` (stereo not given) came in with a half-inhibitory concentration (IC50) of 0.156 µM.

In turn, `CC(CP(=O)(O)CC(CCC(=O)O)C(=O)O)C(=O)O` (stereo not given) registered a half-maximal inhibitory concentration (IC50) of 0.0015 µM.

On to `O=C(O)CCC(CP(=O)(O)Cc1ccccc1)C(=O)O` (stereo not given), for which 0.053 µM corresponded to half-maximal inhibition (IC50).

In the case of `O=C(O)CCC(CP(=O)(O)Cc1cc(F)cc(F)c1)C(=O)O` (stereo not given), 0.049 µM corresponded to half-maximal inhibition (IC50).

In turn, `CCCP(=O)(O)CC(CCC(=O)O)C(=O)O` (stereo not given) registered an IC50 of 0.36 µM.

The molecule `O=C(O)C(CCC1N=NN=N1)CP(=O)(O)O` (stereo not given) had a half-maximal inhibitory concentration (IC50) of 0.175 µM.

`Cc1ccc(CP(=O)(O)CC(CCC(=O)O)C(=O)O)cc1` (stereo not given) yielded an IC50 of 0.068 µM. This IC50 is about 2.6-fold lower than that of the molecule before.

Consider `O=C(O)CCC(CP(=O)(O)CNCc1ccccc1)C(=O)O` (stereo not given), for which the IC50 came out at 0.059 µM.

In the case of `O=C(O)CCC(CP(=O)(O)CC(Cc1ccccc1)C(=O)O)C(=O)O` (stereo not given), inhibition was half-maximal at 0.002 µM (IC50).

As to `O=C(O)CCC(CP(=O)(O)Cc1c(F)c(F)c(F)c(F)c1F)C(=O)O` (stereo not given), it took 0.082 µM to reach half-maximal inhibition (IC50).

The record behind these values is ChEMBL document CHEMBL1134287, “Design and pharmacological activity of phosphinic acid based NAALADase inhibitors” (J Med Chem, 2001).
